Converted amounts (≈) assume the structure as drawn.
How the values were obtained:
Escherichia coli = test: In vitro minimum inhibitory concentration for Escherichia coli ATCC 10799; assay type: functional
Outline: (§1)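 Serial 2-fold agar dilution in Mueller Hinton medium, run alongside a reference quinolone. Inoculum adjusted to 10⁸ cfu/mL; compound range 0.007–16 μg/mL.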

Mus musculus [1] = test: Evaluation of efficacy on systemic infections Pseudomonas aeruginosa HS-116, after oral administration in mice; assay type: functional
Outline: (§2)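 Single oral dose given immediately after infection, one of four doses per group, chosen from in vitro activity. Survival scored after one week. ED50 (total mg/kg protecting 50%) interpolated from survival rates.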

Enterobacter cloacae = test: In vitro minimum inhibitory concentration for Enterobacter cloacae ATCC 23355; assay type: functional
Enterococcus faecalis = test: In vitro minimum inhibitory concentration for Streptococcus faecalis ATCC 10541; assay type: functional; outline: as §1
Mus musculus [2] = test: Evaluation of efficacy on systemic infections Escherichia coli HM-42, after oral administration in mice; assay type: functional; outline: as §2
Mus musculus [3] = test: Evaluation of efficacy on systemic infections Staphylococcus aureus HS-93, after oral administration in mice; assay type: functional; outline: as §2
[4] = system: Staphylococcus epidermidis; test: In vitro minimum inhibitory concentration for Staphylococcus epidermidis ATCC 155-1; assay type: functional; outline: as §1
Klebsiella pneumoniae = test: In vitro minimum inhibitory concentration to inhibit Klebsiella pneumoniae ATCC 10031; assay type: functional; outline: as §1
Proteus vulgaris = test: In vitro minimum inhibitory concentration for Proteus vulgaris ATCC 8427; assay type: functional; outline: as §1
Staphylococcus aureus = test: In vitro minimum inhibitory concentration for Staphylococcus aureus ATCC 25178; assay type: functional; outline: as §1
Morganella morganii = test: In vitro minimum inhibitory concentration for Morganella morganii ATCC 8019; assay type: functional; outline: as §1
[5] = HPLC capacity factor (k'); assay type: ADME
Outline: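 Ion-pair reversed-phase HPLC on ODS-2 (10 μm) at 45 °C. Mobile phase: 10 mM sodium heptanesulfonate plus 50 mM KH2PO4 (pH 3.5)–methanol 45:55, 1 mL/min. Samples at 100 μg/mL in DMF, injected in duplicate, UV 280 nm. k' = (tR − t0)/t0.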

Bacillus cereus = test: In vitro minimum inhibitory concentration for Bacillus cereus ATCC 11778; assay type: functional; outline: as §1
Pseudomonas aeruginosa = test: In vitro minimum inhibitory concentration for Pseudomonas aeruginosa ATCC 10145; assay type: functional; outline: as §1
Bacillus subtilis = test: In vitro minimum inhibitory concentration for Bacillus subtilis ATCC 6633; assay type: functional; outline: as §1
[6] = AUC (0-4 hr) ug/ml/h; assay type: ADME, cell-free; design: time < 4 hr; concentration or dose not given beside the values; conditions: plasma
Outline: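 Mice dosed once orally at 50 mg/kg; blood taken from groups of six mice at 0.5, 1, 2 and 4 h. Serum drug assayed by disk agar diffusion bioassay (Bacillus subtilis ATCC 6633 on Seed Agar, 37 °C, 18 h), giving total activity.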

[7] = Solubility (buffer pH 7.4); assay type: physicochemical; conditions: read-out: S
Outline: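 Excess solid shaken in 0.05 M phosphate buffer pH 7.4 for 24 h at 25 °C. Suspension filtered through 0.22 μm, discarding the first portion. Filtrate diluted in 0.1 N HCl or 0.1 N NaOH and read by UV at the compound's absorbance maximum.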

Row | Compound | MIC (Escherichia coli) [µg/mL] | ED50 (Mus musculus [1]) [mg/kg] | MIC (Enterobacter cloacae) [µg/mL] | MIC (Enterococcus faecalis) [µg/mL] | ED50 (Mus musculus [2]) [mg/kg] | ED50 (Mus musculus [3]) [mg/kg] | MIC [4] [µg/mL] | MIC (Klebsiella pneumoniae) [µg/mL] | MIC (Proteus vulgaris) [µg/mL] | MIC (Staphylococcus aureus) [µg/mL] | MIC (Morganella morganii) [µg/mL] | Log k' [5] | MIC (Bacillus cereus) [µg/mL] | MIC (Pseudomonas aeruginosa) [µg/mL] | MIC (Bacillus subtilis) [µg/mL] | AUC [6] [ng·h/mL] | solubility [7] [µg/mL]
1 | C[C@H]1[C@H](N)CN1c1c(F)cc2c(=O)c(C(=O)O)cn(-c3ccc(F)cc3)c2c1Cl | 0.06 (≈ 0.143 µM) | 37.9 | 0.06 (≈ 0.143 µM) | 0.25 (≈ 0.596 µM) | 3.6 | 1.3 | 0.06 (≈ 0.143 µM) | 0.03 (≈ 0.0715 µM) | 0.25 (≈ 0.596 µM) | 0.03 (≈ 0.0715 µM) | 0.06 (≈ 0.143 µM) | 0.2581 | 0.03 (≈ 0.0715 µM) | 0.25 (≈ 0.596 µM) | 0.03 (≈ 0.0715 µM) |  | 
2 | C[C@@H]1[C@@H](CN)CN1c1c(F)cc2c(=O)c(C(=O)O)cn(C3CC3)c2c1F | 0.06 (≈ 0.165 µM) | 70 | 0.06 (≈ 0.165 µM) | 0.25 (≈ 0.688 µM) | 31 | 20 | 0.12 (≈ 0.33 µM) | 0.12 (≈ 0.33 µM) | 0.25 (≈ 0.688 µM) | 0.12 (≈ 0.33 µM) | 0.25 (≈ 0.688 µM) | -0.0397 | 0.25 (≈ 0.688 µM) | 0.5 (≈ 1.38 µM) | 0.06 (≈ 0.165 µM) | 2300 | 
3 | C[C@H]1[C@H](N)CN1c1c(F)cc2c(=O)c(C(=O)O)cn(-c3ccc(F)cc3)c2c1F | 0.12 (≈ 0.298 µM) | 54.6 | 0.12 (≈ 0.298 µM) | 2 (≈ 4.96 µM) | 2.5 | 5.7 | 0.12 (≈ 0.298 µM) | 0.12 (≈ 0.298 µM) | 0.5 (≈ 1.24 µM) | 0.25 (≈ 0.62 µM) | 0.25 (≈ 0.62 µM) | 0.1875 | 0.25 (≈ 0.62 µM) | 2 (≈ 4.96 µM) | 0.12 (≈ 0.298 µM) | 31400 | 11.2 (≈ 27.8 µM)
4 | CCNC[C@H]1CN(c2c(F)cc3c(=O)c(C(=O)O)cn(C4CC4)c3c2F)[C@@H]1C | 0.25 (≈ 0.639 µM) | 61 | 1 (≈ 2.55 µM) | 2 (≈ 5.11 µM) | 4.7 | 37.5 | 0.25 (≈ 0.639 µM) | 0.06 (≈ 0.153 µM) | 0.5 (≈ 1.28 µM) | 0.25 (≈ 0.639 µM) | 0.5 (≈ 1.28 µM) | 0.025 | 0.25 (≈ 0.639 µM) | 4 (≈ 10.2 µM) | 0.12 (≈ 0.307 µM) | 11800 | 
5 | CCNC[C@H]1CN(c2cc3c(cc2F)c(=O)c(C(=O)O)cn3C2CC2)[C@@H]1C | 0.12 (≈ 0.321 µM) | 265 | 0.12 (≈ 0.321 µM) | 4 (≈ 10.7 µM) | 28.4 | 60.5 | 0.5 (≈ 1.34 µM) | 0.06 (≈ 0.161 µM) | 1 (≈ 2.68 µM) | 0.5 (≈ 1.34 µM) | 0.5 (≈ 1.34 µM) | -0.0042 | 1 (≈ 2.68 µM) | 4 (≈ 10.7 µM) | 0.06 (≈ 0.161 µM) | 3200 | 
6 | C[C@H]1[C@H](N)CN1c1cc2c(cc1F)c(=O)c(C(=O)O)cn2-c1ccc(F)cc1 | 0.12 (≈ 0.311 µM) | 109 | 0.06 (≈ 0.156 µM) | 0.5 (≈ 1.3 µM) | 2.9 | 7.5 | 0.25 (≈ 0.649 µM) | 0.015 (≈ 0.0389 µM) | 0.25 (≈ 0.649 µM) | 0.25 (≈ 0.649 µM) | 0.06 (≈ 0.156 µM) | 0.0755 | 0.25 (≈ 0.649 µM) | 1 (≈ 2.59 µM) | 0.06 (≈ 0.156 µM) | 16900 | 
7 | C[C@@H]1[C@@H](CN)CN1c1cc2c(cc1F)c(=O)c(C(=O)O)cn2C1CC1 | 0.12 (≈ 0.347 µM) | 355 | 0.12 (≈ 0.347 µM) | 1 (≈ 2.9 µM) | 60.5 | 95 | 0.25 (≈ 0.724 µM) | 0.06 (≈ 0.174 µM) | 1 (≈ 2.9 µM) | 0.25 (≈ 0.724 µM) | 1 (≈ 2.9 µM) | -0.0607 | 1 (≈ 2.9 µM) | 2 (≈ 5.79 µM) | 0.06 (≈ 0.174 µM) | 0 | 
8 | C[C@H]1[C@H](N)CN1c1nc2c(cc1F)c(=O)c(C(=O)O)cn2-c1ccc(F)cc1 | 0.12 (≈ 0.311 µM) | > 400 | 0.12 (≈ 0.311 µM) | 4 (≈ 10.4 µM) | 3.1 | 11.9 | 0.25 (≈ 0.647 µM) | 0.06 (≈ 0.155 µM) | 2 (≈ 5.18 µM) | 0.25 (≈ 0.647 µM) | 0.25 (≈ 0.647 µM) | 0.0681 | 0.25 (≈ 0.647 µM) | 2 (≈ 5.18 µM) | 0.06 (≈ 0.155 µM) |  | 

From ChEMBL document CHEMBL1127424, “7-azetidinylquinolones as antibacterial agents. 2. Synthesis and biological activity of 7-(2,3-disubstituted-1-azetidinyl)-4-oxoquinoline- and -1,8-naphthyridine-3-carboxylic acids. Properties and structure-activity relationships of quinolones with an azetidine moiety” (J Med Chem, 1994)
